According to ChEMBL document CHEMBL3091378, “Design, synthesis and biological evaluation of α-substituted isonipecotic acid benzothiazole analogues as potent bacterial type II topoisomerase inhibitors” (Bioorg Med Chem Lett, 2013):
In brackets after ≈: the same amount, converted by molar mass. Activity calls are given as the source filed them. The calls are words filed in the database; no cut-off is given here.

Key:
Enterococcus faecalis = assay: Antibacterial activity against Enterococcus faecalis ATCC 29212 assessed as growth inhibition after 16 to 20 hrs by broth microdilution method; format: functional
Outline: (§1)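 Broth microdilution susceptibility testing following the CLSI M7-A7 standard; MIC determined.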

[1] = Solubility of the compound in PBS at pH 7.4 after 24 hrs by turbidimetric analysis; format: physicochemical
Outline: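 Doubling dilutions in DMSO diluted 20-fold into 100 mM PBS pH 7.4, equilibrated 24 h at room temperature, absorbance read at 620 nm. Value is the highest concentration with no measurable precipitate.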

DNA gyrase = DNA gyrase (Staphylococcus aureus, UniProt P0A0K8+P20831); assay: Inhibition of Staphylococcus aureus DNA gyrase ATPase subunit GyrA2/GyrB2 after 60 mins by malachite green staining assay; format: protein-complex assay
Sequence of DNA gyrase (P0A0K8 whole entry): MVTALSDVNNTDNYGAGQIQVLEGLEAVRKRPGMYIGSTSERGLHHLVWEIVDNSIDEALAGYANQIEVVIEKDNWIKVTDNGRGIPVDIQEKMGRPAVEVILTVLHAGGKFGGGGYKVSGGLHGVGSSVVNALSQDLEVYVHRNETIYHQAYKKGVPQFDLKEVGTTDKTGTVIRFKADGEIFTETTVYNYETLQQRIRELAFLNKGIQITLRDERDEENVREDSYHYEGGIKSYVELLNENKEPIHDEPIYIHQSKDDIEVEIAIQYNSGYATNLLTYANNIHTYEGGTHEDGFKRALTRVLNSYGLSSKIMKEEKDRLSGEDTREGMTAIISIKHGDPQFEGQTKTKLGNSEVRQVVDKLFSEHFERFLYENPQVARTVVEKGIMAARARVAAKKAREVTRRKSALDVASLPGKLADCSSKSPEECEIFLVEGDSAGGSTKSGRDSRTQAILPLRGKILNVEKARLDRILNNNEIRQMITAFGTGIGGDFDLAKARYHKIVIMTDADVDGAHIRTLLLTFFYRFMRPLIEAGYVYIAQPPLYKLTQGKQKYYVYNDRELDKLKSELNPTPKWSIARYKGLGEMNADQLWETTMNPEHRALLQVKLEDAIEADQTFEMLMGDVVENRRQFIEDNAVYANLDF
Sequence of DNA gyrase (P20831 whole entry): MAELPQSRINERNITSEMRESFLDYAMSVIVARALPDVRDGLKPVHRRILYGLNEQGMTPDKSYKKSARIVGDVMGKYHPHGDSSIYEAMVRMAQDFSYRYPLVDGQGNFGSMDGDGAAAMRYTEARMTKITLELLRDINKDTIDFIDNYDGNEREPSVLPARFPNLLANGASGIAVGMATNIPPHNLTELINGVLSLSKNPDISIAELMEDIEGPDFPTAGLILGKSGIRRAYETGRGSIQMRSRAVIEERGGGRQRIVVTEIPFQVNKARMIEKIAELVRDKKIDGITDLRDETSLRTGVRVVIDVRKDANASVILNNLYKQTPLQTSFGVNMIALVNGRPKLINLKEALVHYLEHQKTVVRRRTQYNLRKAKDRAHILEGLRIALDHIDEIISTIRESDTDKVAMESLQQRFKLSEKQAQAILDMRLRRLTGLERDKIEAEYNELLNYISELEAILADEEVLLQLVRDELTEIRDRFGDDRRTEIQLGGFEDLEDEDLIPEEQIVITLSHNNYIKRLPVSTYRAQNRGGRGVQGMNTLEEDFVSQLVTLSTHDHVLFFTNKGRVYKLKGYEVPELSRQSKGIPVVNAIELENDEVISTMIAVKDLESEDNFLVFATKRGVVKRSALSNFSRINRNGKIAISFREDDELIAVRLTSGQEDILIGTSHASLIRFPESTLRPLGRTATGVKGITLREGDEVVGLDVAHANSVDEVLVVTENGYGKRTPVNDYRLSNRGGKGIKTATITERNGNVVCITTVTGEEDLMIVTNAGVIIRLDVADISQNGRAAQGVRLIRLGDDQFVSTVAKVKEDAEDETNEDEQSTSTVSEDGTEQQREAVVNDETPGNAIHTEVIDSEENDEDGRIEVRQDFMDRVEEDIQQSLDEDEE
Outline: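 S. aureus gyrase A2B2, 10 nM, with 0.08 mg/mL DNA in 40 mM HEPES pH 7.6, 10 mM Mg acetate, 0.5 M K glutamate, 0.01 mg/mL BSA, 2 mM DTT, 5% DMSO. Reaction started with 1 mM ATP and run 60 min at 30 °C. Malachite green absorbance read at 600 nm. IC50 derived using no-compound and no-enzyme controls.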

[2] = Oral bioavailability in mouse at 3 mg/kg; format: ADME, organism-based; conditions: in vivo
Outline: (§2)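 Single 3 mg/kg dose given as an IV bolus by tail vein or by oral gavage, dose volume 5 mL/kg. Rats were bled by jugular vein catheter. Anaesthetised mice were bled from the retro-orbital plexus. Plasma was extracted into methanol and drug measured by LC/MS/MS. Cmax (oral), AUC and clearance (IV) and bioavailability were calculated from plasma concentrations.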

[3] = Clearance in mouse at 3 mg/kg, iv; format: ADME, organism-based; parameters: dose 3 mg/kg, route intravenous; conditions: in vivo; outline: as §2
Haemophilus influenzae = assay: Antibacterial activity against Haemophilus influenzae ATCC 49247 assessed as growth inhibition after 16 to 20 hrs by broth microdilution method; format: functional; outline: as §1
[4] = Oral bioavailability in rat at 3 mg/kg; format: ADME, organism-based; conditions: in vivo; outline: as §2
Staphylococcus aureus [5] = assay: Antibacterial activity against Staphylococcus aureus ATCC 29213 assessed as growth inhibition after 16 to 20 hrs by broth microdilution method; format: functional; outline: as §1
[6] = Intrinsic clearance in mouse liver microsomes at 10 uM by LC-MS analysis; format: ADME, Microsome; conditions: read-out: CLH
Outline: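 Compound at 10 μM, duplicate, 0.1% DMSO, with mouse liver microsomes at 1 mg/mL protein. Started with 1 mM NADPH and stopped at 0, 10, 30 and 60 min. Acetonitrile extracts analysed by LCMS. T1/2 taken from the slope of peak area over time, then converted to intrinsic clearance.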

Streptococcus pyogenes = assay: Antibacterial activity against Streptococcus pyogenes ATCC 51339 assessed as growth inhibition after 16 to 20 hrs by broth microdilution method; format: functional; outline: as §1
[7] = Cmax in mouse at 3 mg/kg, po; format: ADME, organism-based; parameters: dose 3 mg/kg, route oral; conditions: in vivo; outline: as §2
[8] = Cmax in rat at 3 mg/kg, po; format: ADME, organism-based; parameters: dose 3 mg/kg, route oral; conditions: in vivo; outline: as §2
[9] = AUC in rat at 3 mg/kg, iv; format: ADME, organism-based; parameters: dose 3 mg/kg, route intravenous; conditions: plasma; outline: as §2
[10] = Clearance in rat at 3 mg/kg, iv; format: ADME, organism-based; parameters: dose 3 mg/kg, route intravenous; conditions: in vivo; outline: as §2
[11] = AUC in mouse at 3 mg/kg, iv; format: ADME, organism-based; parameters: dose 3 mg/kg, route intravenous; conditions: plasma; outline: as §2
Staphylococcus aureus [12] = assay: Antibacterial activity against Staphylococcus aureus ATCC 29213 assessed as spontaneous mutant measuring frequency of resistance at 4 to 8 fold MIC relative to control; format: functional, organism-based
Topoisomerase IV = Topoisomerase IV (Staphylococcus aureus, UniProt P0C1S7+P0C1U9); assay: Inhibition of Staphylococcus aureus DNA topoisomerase 4 subunit ParC2/ParE2 after 60 mins by malachite green staining assay; format: protein-complex assay
Sequence of Topoisomerase IV (P0C1U9 whole entry): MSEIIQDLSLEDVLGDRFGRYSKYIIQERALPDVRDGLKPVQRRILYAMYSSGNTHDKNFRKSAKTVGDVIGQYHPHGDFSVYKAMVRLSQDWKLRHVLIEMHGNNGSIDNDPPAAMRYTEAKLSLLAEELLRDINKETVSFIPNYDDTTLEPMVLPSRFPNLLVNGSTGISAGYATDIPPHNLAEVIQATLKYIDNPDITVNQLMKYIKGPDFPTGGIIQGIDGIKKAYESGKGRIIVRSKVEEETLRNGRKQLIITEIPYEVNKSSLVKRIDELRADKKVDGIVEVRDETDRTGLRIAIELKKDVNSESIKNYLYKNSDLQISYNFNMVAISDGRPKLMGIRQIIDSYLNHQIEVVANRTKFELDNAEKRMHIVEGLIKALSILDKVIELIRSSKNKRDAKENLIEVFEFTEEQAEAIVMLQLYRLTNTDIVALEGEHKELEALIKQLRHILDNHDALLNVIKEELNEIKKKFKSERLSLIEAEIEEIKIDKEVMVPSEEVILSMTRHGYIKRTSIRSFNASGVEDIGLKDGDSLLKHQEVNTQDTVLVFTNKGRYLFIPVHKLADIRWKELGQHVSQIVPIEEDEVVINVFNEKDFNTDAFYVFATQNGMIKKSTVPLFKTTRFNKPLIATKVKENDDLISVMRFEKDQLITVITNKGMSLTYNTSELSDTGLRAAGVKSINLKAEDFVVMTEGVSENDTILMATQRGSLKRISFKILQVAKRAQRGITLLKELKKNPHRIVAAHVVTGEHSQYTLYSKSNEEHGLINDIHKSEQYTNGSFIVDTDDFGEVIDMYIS
Sequence of Topoisomerase IV (P0C1S7 whole entry): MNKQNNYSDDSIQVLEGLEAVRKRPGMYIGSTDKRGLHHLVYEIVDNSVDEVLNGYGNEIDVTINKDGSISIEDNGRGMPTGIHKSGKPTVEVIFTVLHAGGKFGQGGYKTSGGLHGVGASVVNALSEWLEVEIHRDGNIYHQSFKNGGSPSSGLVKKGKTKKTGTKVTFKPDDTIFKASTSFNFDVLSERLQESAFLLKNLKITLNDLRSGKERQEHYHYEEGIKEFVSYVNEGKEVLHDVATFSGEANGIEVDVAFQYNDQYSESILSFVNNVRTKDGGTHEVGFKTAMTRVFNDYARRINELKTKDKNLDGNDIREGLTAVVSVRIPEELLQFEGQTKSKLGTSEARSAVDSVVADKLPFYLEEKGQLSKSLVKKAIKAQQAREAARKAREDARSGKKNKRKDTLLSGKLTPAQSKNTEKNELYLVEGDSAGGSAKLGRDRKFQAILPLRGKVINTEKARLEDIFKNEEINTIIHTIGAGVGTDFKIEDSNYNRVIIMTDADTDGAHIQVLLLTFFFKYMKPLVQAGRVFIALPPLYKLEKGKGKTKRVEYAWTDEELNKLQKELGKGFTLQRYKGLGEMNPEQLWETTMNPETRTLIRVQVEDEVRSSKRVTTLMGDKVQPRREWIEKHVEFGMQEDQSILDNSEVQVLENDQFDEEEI
Outline: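 S. aureus topo IV C2E2, 25 nM, with 0.01 mg/mL DNA in 50 mM Tris-HCl pH 7.5, 5 mM MgCl2, 0.35 M K glutamate, 0.05 mg/mL BSA, 5 mM DTT, 1% DMSO. ATP added at 1 mM to start, then 30 °C for 60 min. Malachite green read at 600 nm. IC50 calculated relative to no-compound and no-enzyme controls.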

[13] = Plasma protein binding in rat; format: ADME, cell-free; conditions: read-out: PPB (converted)
[14] = Inhibition of Escherichia coli DNA gyrase ATPase subunit A2B2 after 60 mins by malachite green staining assay
Outline: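 E. coli gyrase A2B2, 10 nM, with 0.08 mg/mL DNA in 35 mM Tris pH 7.5, 24 mM KCl, 2 mM MgCl2, 6.5% glycerol, 0.1 mg/mL BSA, 2 mM DTT, 5% DMSO. Started with 1 mM ATP, 30 °C for 60 min. Phosphate read with malachite green at 600 nm after 5 min. IC50 taken against no-compound and no-enzyme controls.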

| Structure (SMILES) | MIC (Enterococcus faecalis) [µg/mL] | solubility kinetic at 24 h [1] [µg/mL] | IC50 (DNA gyrase) [µM] | bioavailability [2] [%] | clearance [3] [mL/min/kg] | MIC (Haemophilus influenzae) [µg/mL] | bioavailability [4] [%] | MIC (Staphylococcus aureus [5]) [µg/mL] | CLint scaled at 10 µM [6] [mL/min/kg] | MIC (Streptococcus pyogenes) [µg/mL] | Cmax [7] [ng/mL] | Cmax [8] [ng/mL] | AUC [9] [ng·h/mL] | clearance [10] [mL/min/kg] | AUC [11] [ng·h/mL] | Activity (Staphylococcus aureus [12]) | IC50 (Topoisomerase IV) [µM] | fraction unbound [13] | IC50 [14] [µg/mL] |
| --- | --- | --- | --- | --- | --- | --- | --- | --- | --- | --- | --- | --- | --- | --- | --- | --- | --- | --- | --- |
| CCNC(=O)Nc1nc2cc(-c3ccc(C(=O)O)nc3)cc(-c3ccccn3)c2s1 | 0.12 (≈ 0.286 µM) | 50 (≈ 119 µM) | 0.00238 | – | – | – | – | – | – | – | – | – | – | – | – | – | – | – | – |
| CCNC(=O)Nc1nc2cc(-c3ccc(N4CCC(C)(C(=O)O)CC4)nc3)cc(-c3ccccn3)c2s1 | 0.03 (≈ 0.0581 µM) | > 800 | 0.0232 | 33 | 6.5 | 2 (≈ 3.87 µM) | 31 | 0.12 (≈ 0.232 µM) | < 5.8 | 0.12 (≈ 0.232 µM) | 1700 | 600 | 6600 | 7.6 | 7600 | – | – | – | – |
| CCNC(=O)Nc1nc2cc(-c3cnc(N4CCC(C)(C(=O)O)CC4)nc3)cc(-c3ccccn3)c2s1 | 0.015 (≈ 0.029 µM) | > 800 | 0.0155 | – | – | 2 (≈ 3.86 µM) | – | 0.12 (≈ 0.232 µM) | < 5.8 | 0.06 (≈ 0.116 µM) | – | 1800 | – | 2.8 | – | inactive | 0.0155 | 0.007 | – |
| CCNC(=O)Nc1nc2cc(-c3cnc(N4CCCCC4(C)C(=O)O)nc3)cc(-c3ccccn3)c2s1 (stereo not drawn) | 0.5 (≈ 0.966 µM) | 6.25 (≈ 12.1 µM) | – | – | – | 8 (≈ 15.5 µM) | – | 0.5 (≈ 0.966 µM) | – | 0.5 (≈ 0.966 µM) | – | – | – | – | – | – | – | – | 0.007 (≈ 0.0135 µM) |
| CCNC(=O)Nc1nc2cc(-c3cnc(N4CCC(C(=O)O)(c5ccccc5)CC4)nc3)cc(-c3ccccn3)c2s1 | 0.06 (≈ 0.104 µM) | 12.5 (≈ 21.6 µM) | – | – | – | > 16 | – | 0.5 (≈ 0.863 µM) | < 5.8 | 0.5 (≈ 0.863 µM) | – | – | – | – | – | – | – | – | 0.013 (≈ 0.0224 µM) |
| CCNC(=O)Nc1nc2cc(-c3cncc(N4CCC(C)(C(=O)O)CC4)c3)cc(-c3ccccn3)c2s1 | 0.06 (≈ 0.116 µM) | > 800 | 0.029 | – | – | 4 (≈ 7.74 µM) | – | 1 (≈ 1.94 µM) | – | 0.06 (≈ 0.116 µM) | – | – | – | – | – | – | – | – | – |
| CCNC(=O)Nc1nc2cc(-c3cccnc3)cc(-c3ccccn3)c2s1 | 0.12 (≈ 0.32 µM) | 6.25 (≈ 16.6 µM) | 0.0373 | – | – | – | – | – | – | – | – | – | – | – | – | – | – | – | – |
| CCNC(=O)Nc1nc2cc(-c3cnc(N4CCC(O)(C(=O)O)CC4)nc3)cc(-c3ccccn3)c2s1 | 0.5 (≈ 0.962 µM) | 100 (≈ 192 µM) | – | – | – | 8 (≈ 15.4 µM) | – | 8 (≈ 15.4 µM) | – | 0.12 (≈ 0.231 µM) | – | – | – | – | – | – | – | – | 0.003 (≈ 0.00577 µM) |
| CCNC(=O)Nc1nc2cc(-c3cnc(N4CCC(C(=O)O)(S(C)(=O)=O)CC4)nc3)cc(-c3ccccn3)c2s1 | 4 (≈ 6.88 µM) | > 800 | – | – | – | > 16 | – | > 16 | – | 4 (≈ 6.88 µM) | – | – | – | – | – | – | – | – | 0.015 (≈ 0.0258 µM) |
| CCNC(=O)Nc1nc2cc(-c3cnc(N4CCC(N)(C(=O)O)CC4)nc3)cc(-c3ccccn3)c2s1 | > 16 | 25 (≈ 48.2 µM) | – | – | – | > 16 | – | > 16 | – | 4 (≈ 7.71 µM) | – | – | – | – | – | – | – | – | 0.025 (≈ 0.0482 µM) |
| CCNC(=O)Nc1nc2cc(-c3cnc(N4CCC(C)(C(=O)O)C4)nc3)cc(-c3ccccn3)c2s1 (stereo not drawn) | – | > 800 | 0.0794 | – | – | 4 (≈ 7.94 µM) | – | 2 (≈ 3.97 µM) | – | 0.5 (≈ 0.993 µM) | – | – | – | – | – | – | – | – | – |
| CCNC(=O)Nc1nc2cc(-c3cnc(N4CCCC4(C)C(=O)O)nc3)cc(-c3ccccn3)c2s1 (stereo not drawn) | 0.25 (≈ 0.496 µM) | > 800 | 0.00993 | – | – | 1 (≈ 1.99 µM) | – | 0.5 (≈ 0.993 µM) | – | 0.06 (≈ 0.119 µM) | – | – | – | – | – | – | – | – | – |
| CCNC(=O)Nc1nc2cc(-c3cnc(N4CCC(C(=O)O)CC4)nc3)cc(-c3ccccn3)c2s1 | 0.015 (≈ 0.0298 µM) | > 800 | 0.0199 | 8 | 55 | 2 (≈ 3.97 µM) | – | 0.12 (≈ 0.238 µM) | < 5.8 | 0.03 (≈ 0.0596 µM) | 70 | – | – | – | 900 | inactive | 0.0238 | 0.007 | – |
| CCNC(=O)Nc1nc2cc(-c3cnc(N4CCC(CC)(C(=O)O)CC4)nc3)cc(-c3ccccn3)c2s1 | 0.015 (≈ 0.0282 µM) | > 800 | 0.0226 | 87 | 3.5 | 4 (≈ 7.52 µM) | 80 | 0.06 (≈ 0.113 µM) | < 5.8 | 0.06 (≈ 0.113 µM) | 6100 | 3500 | 27700 | 1.5 | 14300 | – | – | – | – |
| CCNC(=O)Nc1nc2cc(-c3cnc(N4CCCC(C)(C(=O)O)CC4)nc3)cc(-c3ccccn3)c2s1 (stereo not drawn) | – | > 800 | 0.0113 | – | – | 8 (≈ 15 µM) | – | 0.12 (≈ 0.226 µM) | < 5.8 | 0.12 (≈ 0.226 µM) | – | – | – | – | – | – | – | – | – |
| CCNC(=O)Nc1nc2cc(-c3cnc(N4CCC(C)(C(=O)O)CC4)cn3)cc(-c3ccccn3)c2s1 | 0.03 (≈ 0.058 µM) | > 800 | 0.0386 | – | – | 8 (≈ 15.5 µM) | – | 0.5 (≈ 0.966 µM) | < 5.8 | 0.12 (≈ 0.232 µM) | – | – | – | – | – | – | – | – | – |
| CCNC(=O)Nc1nc2cc(-c3nc(N4CCC(C)(C(=O)O)CC4)ns3)cc(-c3ccccn3)c2s1 | – | – | 0.107 | – | – | > 16 | – | 1 (≈ 1.91 µM) | – | 1 (≈ 1.91 µM) | – | – | – | – | – | – | – | – | – |
| CCNC(=O)Nc1nc2cc(-c3cnc(N4CCC(C(=O)O)(C(F)(F)F)CC4)nc3)cc(-c3ccccn3)c2s1 | 0.25 (≈ 0.437 µM) | > 800 | 0.028 | – | – | 16 (≈ 28 µM) | – | 2 (≈ 3.5 µM) | – | 0.25 (≈ 0.437 µM) | – | – | – | – | – | – | – | – | – |
